4 compounds from ChEMBL document CHEMBL1152591, “Design, synthesis and structure-activity relationship of 2-(3',4',5'-trimethoxybenzoyl)-benzo[b]furan derivatives as a novel class of inhibitors of tubulin polymerization” (Bioorg Med Chem, 2009) can be followed below.

SMILES strings stand for the structures.

Experiment [1] has as its system K562. The experiment can be described thus: Cell cycle arrest in human K562 cells assessed as accumulation at S phase at 1.62 µM after 24 hrs by flow cytometry. For orientation: Flow cytometry measures light scatter and fluorescence of single cells or particles in a stream.
Experiment [2] relates to K562. As to the kind of experiment: Cell cycle arrest in human K562 cells assessed as accumulation at G2 phase at 1.62 µM after 24 hrs by flow cytometry.
Experiment [3] has as its system K562. The experiment can be described thus: Cell cycle arrest in human K562 cells assessed as accumulation at G1 phase at 1.62 µM after 24 hrs by flow cytometry.
Experiment [4] can be described thus: Cytotoxicity against human Molt4/C8 cells after 2 days. The settings on record: MOLT-4, 48 h.
The test system of a further experiment is CCRF-CEM. As to the kind of experiment: Cytotoxicity against human CEM cells after 2 days. It counts as functional, cell-based. The settings on record: 48 h.
The subject of a further experiment is L1210. As to the kind of experiment: Cytotoxicity against mouse L1210 cells after 2 days. The experiment is classed as functional, cell-based. The settings on record: L1210, 48 h. In a few lines: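 Cells were incubated with the compounds at 37 °C for two days, then counted on a Coulter counter. IC50 is the concentration that inhibits cell proliferation by 50%.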

Experiment [5] can be described thus: Inhibition of bovine tubulin polymerization. Also noted: species or system Bos taurus. In a few lines:
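Purified bovine brain tubulin (10 μM) in glutamate buffer was preincubated with varying compound concentrations at 30 °C, then cooled to 0 °C. GTP was added and the mixture warmed to 30 °C in a recording spectrophotometer. Assembly was followed by turbidity.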

In experiment [6] the test system is K562. The experiment can be described thus: Cell cycle arrest in human K562 cells assessed as accumulation at sub-G0/G1 phase at 1.62 µM after 24 hrs by flow cytometry.
For another experiment, the system named is FM3A. The experiment can be described thus: Cytotoxicity against mouse FM3A0 cells after 2 days. The experiment is classed as functional, cell-based. The settings on record: 48 h.
For another experiment, the system named is HeLa. The experiment can be described thus: Cytotoxicity against human HeLa cells after 2 days. The experiment is classed as functional, cell-based. The settings on record: 48 h.
The species entered for the next experiment is Bos taurus. The experiment can be described thus: Displacement of [3H]colchicine from bovine tubulin at 5 uM. An outline of the steps:
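Reaction mixtures held 1 μM bovine brain tubulin, 5 μM [3H]colchicine and 5 μM test compound. Inhibition of radiolabelled colchicine binding to tubulin is expressed as percent inhibition.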
Background: In a radioligand displacement assay an active substance lowers the binding of a labelled ligand.

Experiment [7] deals with K562. The experiment can be described thus: Cell cycle arrest in human K562 cells assessed as accumulation at sub-G0/G1 phase at 530 nM after 24 hrs by flow cytometry. It counts as functional. An outline of the steps: (§1)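 K562 leukaemia cells were cultured for 24 h with compound at one fixed concentration. DNA content per cell was measured by the standard propidium iodide procedure and flow cytometry. Proportions of cells in the sub-G0–G1 (apoptotic), G0–G1, S and G2–M peaks were compared with an untreated control.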

The test system of experiment [8] is K562. The experiment can be described thus: Cell cycle arrest in human K562 cells assessed as accumulation at G2 phase at 530 nM after 24 hrs by flow cytometry. It counts as functional. In a few lines: as §1
Experiment [9] concerns K562. As to the kind of experiment: Cell cycle arrest in human K562 cells assessed as accumulation at S phase at 530 nM after 24 hrs by flow cytometry. The experiment is classed as functional. An outline of the steps:
as §1

Experiment [10] relates to K562. As to the kind of experiment: Cell cycle arrest in human K562 cells assessed as accumulation at G1 phase at 530 nM after 24 hrs by flow cytometry. The experiment is classed as functional. In a few lines: as §1
Experiment [11] has as its system K562. As to the kind of experiment: Cell cycle arrest in human K562 cells assessed as accumulation at S phase at 26 nM after 24 hrs by flow cytometry. The experiment is classed as functional. In a few lines:
as §1

Experiment [12] concerns K562. The experiment can be described thus: Cell cycle arrest in human K562 cells assessed as accumulation at G1 phase at 26 nM after 24 hrs by flow cytometry. It counts as functional. In a few lines:
as §1

Experiment [13] has as its system K562. As to the kind of experiment: Cell cycle arrest in human K562 cells assessed as accumulation at G2 phase at 26 nM after 24 hrs by flow cytometry. It counts as functional. An outline of the steps:
as §1

The subject of experiment [14] is K562. As to the kind of experiment: Cell cycle arrest in human K562 cells assessed as accumulation at sub-G0/G1 phase at 26 nM after 24 hrs by flow cytometry. The experiment is classed as functional. In a few lines: as §1
Experiment [15] relates to K562. The experiment can be described thus: Cell cycle arrest in human K562 cells assessed as accumulation at G2 phase at 480 nM after 24 hrs by flow cytometry. It counts as functional.
The subject of experiment [16] is K562. As to the kind of experiment: Cell cycle arrest in human K562 cells assessed as accumulation at S phase at 480 nM after 24 hrs by flow cytometry. It counts as functional.
The subject of experiment [17] is K562. The experiment can be described thus: Cell cycle arrest in human K562 cells assessed as accumulation at G1 phase at 480 nM after 24 hrs by flow cytometry. It counts as functional.
Experiment [18] relates to K562. The experiment can be described thus: Cell cycle arrest in human K562 cells assessed as accumulation at sub-G0/G1 phase at 480 nM after 24 hrs by flow cytometry. It counts as functional.

In general, IC50 refers to the point on the concentration scale where inhibition reaches its midpoint. The low end stands for higher potency, the high end for lower potency. For `COc1cc(C(=O)c2oc3cc(F)ccc3c2C)cc(OC)c1OC`, the Activity in the experiment with K562 [1] is 44.32%; in the experiment with K562 [2] it was 47.46%; in the experiment with K562 [3] it was 8.23%; with K562 [6], 44.32%. In addition, the IC50 in [4] is 2100 nM; with CCRF-CEM, 2700 nM; with L1210, 3500 nM; in experiment [5], 6900 nM; in the experiment on FM3A, 3700 nM.
Regarding `COc1cc(C(=O)c2oc3cccc(O)c3c2C)cc(OC)c1OC`, the IC50 amounted to 130 nM in the experiment with HeLa; 84 nM in experiment [4]; 100 nM in the experiment with CCRF-CEM; 480 nM in the experiment with L1210; 570 nM in [5]; 330 nM with FM3A. In addition, the Activity came out at 85% in the experiment listed under Bos taurus; 7.6% in the experiment on K562 [7]; 65.12% in the experiment with K562 [8]; 26.37% in the experiment with K562 [9]; 8.52% in the experiment with K562 [10].
In the case of `COc1ccc2c(C)c(C(=O)c3cc(OC)c(OC)c(OC)c3)oc2c1`, the Activity with K562 [11] turned out to be 16.62%; in the experiment listed under Bos taurus, 97%; with K562 [12], 2.19%; with K562 [13], 81.19%; with K562 [14], 4.9%. The IC50 in the experiment on HeLa was 3.2 nM; in experiment [4] it was 19 nM; in the experiment on L1210 it was 24 nM; in experiment [5], 550 nM; in the experiment with FM3A it was 27 nM.
With `COc1cc(C(=O)c2oc3ccc(O)cc3c2C)cc(OC)c1OC`, the Activity was found to be 47.38% in the experiment on K562 [15]; 69% in the experiment filed under Bos taurus; 33.83% in the experiment on K562 [16]; 18.79% in the experiment on K562 [17]; 22.13% in the experiment with K562 [18]. The IC50 in the experiment on HeLa stood at 290 nM; in [4], 240 nM; in the experiment with CCRF-CEM, 430 nM; in the experiment with L1210 it was 800 nM; in [5], 1100 nM; in the experiment with FM3A it was 430 nM.
